Laboratory results from ChEMBL document CHEMBL1150607, “Ancistrocongolines A-D, new naphthylisoquinoline alkaloids from ancistrocladus congolensis” (J Nat Prod, 2002).
≈ marks a conversion by molar mass, not a printed value.

Columns and labels:
Plasmodium falciparum = experiment: Antimalarial activity against Plasmodium falciparum K1 in human erythrocytes after 48 hrs by [3H]hypoxanthine uptake; type: functional, organism-based
How it was run: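 Infected human red cells with chloroquine/pyrimethamine-resistant K1 strain exposed to serial dilutions 48 h, 37 °C, reduced O2/elevated CO2; [³H]-hypoxanthine then added, 24 h further incubation, harvested on glass fibre filters, scintillation counted. IC50 from sigmoidal inhibition curve; duplicate, repeated at least once.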

[1] = system: Trypanosoma brucei rhodesiense; experiment: Antitrypanosomal activity against Trypanosoma brucei rhodesiense after 72 hrs by alamar blue assay; type: functional, organism-based
How it was run: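 STIB 900 trypanosomes in Minimum Essential Medium with 2-mercaptoethanol and 15% heat-inactivated horse serum, serial drug dilutions, 72 h at 37 °C, 5% CO2; Alamar Blue added, 2–4 h more, fluorescence read ex 530/em 590 nm. Signal expressed as percent of control; IC50 determined.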

Trypanosoma cruzi = experiment: Antitrypanosomal activity against Trypanosoma cruzi Tulahuen strain C2C4 containing galactosidase gene in rat L6 cells after 4 days; type: functional, organism-based; details: L6, 96 h
How it was run: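 L-6 cells seeded 2000/well in RPMI 1640, 10% FBS, 2 mM L-glutamine; after 24 h, 5000 Lac Z trypomastigotes added with serial drug dilutions, 4 days at 37 °C, 5% CO2. CPRG/Nonidet substrate added, colour read at 540 nm after 2–4 h; IC50 from sigmoidal inhibition curve.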

Leishmania donovani = experiment: Antileishmanial activity against Leishmania donovani; type: functional, organism-based
[2] = Cytotoxicity against rat L6 cells after 72 hrs by alamar blue assay; type: cell-based
How it was run: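 L-6 cells in RPMI 1640 with 10% FBS exposed to serial drug dilutions, protocol closely following the T. b. rhodesiense assay; viability read with Alamar Blue, expressed as IC50.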

| SMILES | IC50 (Plasmodium falciparum) [µg/mL] | IC50 [1] [µg/mL] | IC50 (Trypanosoma cruzi) [µg/mL] | IC50 (Leishmania donovani) [µg/mL] | IC50 at 72 h [2] [µg/mL] |
| --- | --- | --- | --- | --- | --- |
| COc1c(-c2c(C)cc(OC)c3c(OC)cccc23)c(O)cc2c1[C@@H](C)N[C@H](C)C2 [ANCISTROCONGOLINE D] | 1.98 (≈ 4.87 µM) | 5.86 (≈ 14.4 µM) | 30.1 (≈ 73.9 µM) | > 30 | 27.7 (≈ 68 µM) |
| C[C@@H]1CC[C@H]2[C@@H](C)C(=O)O[C@@H]3O[C@@]4(C)CC[C@@H]1[C@]32OO4 [ARTEMISININ] | 0.001 (≈ 0.00354 µM) | – | – | – | – |
| COc1cc(O)c2c(c1-c1ccc(OC)c3c(OC)cc(C)cc13)C[C@@H](C)N(C)[C@@H]2C [ANCISTROCONGOLINE B] | 0.158 (≈ 0.375 µM) | 2.54 (≈ 6.03 µM) | 17.4 (≈ 41.3 µM) | 18.8 (≈ 44.6 µM) | 33.4 (≈ 79.2 µM) |
| COc1cc(O)c(-c2ccc(OC)c3c(OC)cc(C)cc23)c2c1[C@@H](C)N(C)[C@H](C)C2 [ANCISTROCONGOLINE C] | 3 (≈ 7.12 µM) | 15.9 (≈ 37.7 µM) | ≥ 90 | 19.3 (≈ 45.8 µM) | ≥ 90 |
| COc1cc(C)cc2c(-c3c(O)cc(O)c4c3C[C@@H](C)N(C)[C@@H]4C)ccc(O)c12 [ANCISTROCONGOLINE A] | 0.214 (≈ 0.544 µM) | 2.97 (≈ 7.55 µM) | 39.9 (≈ 101 µM) | – | 90 (≈ 229 µM) |
| O=C(Cn1ccnc1[N+](=O)[O-])NCc1ccccc1 [BENZNIDAZOLE] | – | – | 0.382 (≈ 1.47 µM) | – | – |
| COc1cc(C)cc2c(-c3c(O)cc(O)c4c3C[C@@H](C)N[C@@H]4C)ccc(O)c12 [KORUPENSAMINE A] | 0.164 (≈ 0.432 µM) | 1.87 (≈ 4.93 µM) | 14.5 (≈ 38.2 µM) | 25.1 (≈ 66.1 µM) | 38 (≈ 100 µM) |
